Laboratory results: ChEMBL document CHEMBL4387752, “Identification of substituted benzothiazole sulfones as potent and selective inhibitors of endothelial lipase” (Bioorg Med Chem Lett, 2019)

Key:
Endothelial lipase [1] = target: T1, Endothelial lipase (Homo sapiens, UniProt Q9Y5X9); experiment: Inhibition of human endothelial lipase derived from human HT1080 cell conditioned media using PED-A1 as substrate incubated for 20 mins and measured every 20 secs for 10 mins by FRET assay
T1 sequence (Q9Y5X9 whole entry): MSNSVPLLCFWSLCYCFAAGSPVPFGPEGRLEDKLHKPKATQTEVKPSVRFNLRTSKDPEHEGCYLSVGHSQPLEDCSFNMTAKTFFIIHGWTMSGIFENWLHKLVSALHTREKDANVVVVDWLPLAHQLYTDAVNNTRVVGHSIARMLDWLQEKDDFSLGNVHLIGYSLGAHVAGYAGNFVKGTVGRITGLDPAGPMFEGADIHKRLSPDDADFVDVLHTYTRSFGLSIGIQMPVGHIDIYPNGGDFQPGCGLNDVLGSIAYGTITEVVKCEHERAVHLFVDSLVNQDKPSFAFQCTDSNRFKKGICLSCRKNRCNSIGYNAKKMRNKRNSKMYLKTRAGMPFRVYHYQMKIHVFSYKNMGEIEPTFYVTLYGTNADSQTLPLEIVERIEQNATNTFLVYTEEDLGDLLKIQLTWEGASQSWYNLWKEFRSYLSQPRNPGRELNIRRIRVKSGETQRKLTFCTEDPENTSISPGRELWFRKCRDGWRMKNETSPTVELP
How it was run: (§1)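 IC50s were calculated from mean inhibition values of duplicate determinations.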

[2] = target: T2, Hepatic triacylglycerol lipase (Homo sapiens, UniProt P11150); experiment: Inhibition of human hepatic lipase expressed in African green monkey COS7 cells using PED-A1 as substrate incubated for 20 mins and measured every 20 secs for 10 mins by FRET assay; type: cell-based; how it was run: as §1
T2 sequence (P11150 whole entry): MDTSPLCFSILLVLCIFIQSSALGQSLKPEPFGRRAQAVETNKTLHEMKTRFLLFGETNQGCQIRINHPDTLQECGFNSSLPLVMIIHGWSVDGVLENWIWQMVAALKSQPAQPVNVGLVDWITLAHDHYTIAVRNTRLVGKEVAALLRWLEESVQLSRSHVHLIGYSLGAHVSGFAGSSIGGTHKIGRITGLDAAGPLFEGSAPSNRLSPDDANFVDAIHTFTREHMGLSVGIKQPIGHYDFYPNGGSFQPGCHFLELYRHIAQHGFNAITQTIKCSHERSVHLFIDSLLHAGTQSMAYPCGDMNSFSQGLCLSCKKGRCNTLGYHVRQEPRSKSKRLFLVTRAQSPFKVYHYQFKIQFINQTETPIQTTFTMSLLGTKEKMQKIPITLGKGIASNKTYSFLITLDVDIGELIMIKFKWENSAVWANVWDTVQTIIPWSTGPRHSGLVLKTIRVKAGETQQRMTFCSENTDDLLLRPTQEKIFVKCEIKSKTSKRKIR

[3] = Permeability of compound at pH 7.4 by PAMPA; type: ADME; conditions: read-out: permeability
How it was run: (§2)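 Permeability was measured by parallel artificial membrane permeability assay (PAMPA) at pH 5.5 and pH 7.4. Values are reported in nm/s.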

[4] = Permeability of compound at pH 5.5 by PAMPA; type: ADME; conditions: read-out: permeability; how it was run: as §2
[5] = Tmax in Balb/c mouse at 10 mg/kg, po; type: ADME, organism-based; conditions: in vivo
How it was run: (§3)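 Oral PK in fasted male balb/c mice. Dosing vehicle was ethanol/PEG 400/water (10:60:30).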

[6] = Cmax in Balb/c mouse at 10 mg/kg, po; type: ADME, organism-based; set-up: dose 10 mg/kg, route oral; conditions: in vivo; how it was run: as §3
[7] = Metabolic stability in Balb/c mouse liver microsomes assessed as parent compound remaining at 0.5 uM measured after 10 mins; type: ADME, Microsome; conditions: read-out: Stability
How it was run: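 Test compound at 0.5 μM was incubated for 10 min with mouse liver microsomes. The read-out is the percentage of parent remaining.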

[8] = Plasma concentration in Balb/c mouse at 10 mg/kg, po measured after 24 hrs; type: ADME, organism-based; how it was run: as §3
Endothelial lipase [9] = target: T3, Endothelial lipase (Mus musculus, UniProt Q9WVG5); experiment: Inhibition of mouse endothelial lipase expressed in HEK293F cells using D31-POPC-HDL as substrate incubated for 2 hrs in presence of mouse plasma by LC/MS analysis
T3 sequence (Q9WVG5 whole entry): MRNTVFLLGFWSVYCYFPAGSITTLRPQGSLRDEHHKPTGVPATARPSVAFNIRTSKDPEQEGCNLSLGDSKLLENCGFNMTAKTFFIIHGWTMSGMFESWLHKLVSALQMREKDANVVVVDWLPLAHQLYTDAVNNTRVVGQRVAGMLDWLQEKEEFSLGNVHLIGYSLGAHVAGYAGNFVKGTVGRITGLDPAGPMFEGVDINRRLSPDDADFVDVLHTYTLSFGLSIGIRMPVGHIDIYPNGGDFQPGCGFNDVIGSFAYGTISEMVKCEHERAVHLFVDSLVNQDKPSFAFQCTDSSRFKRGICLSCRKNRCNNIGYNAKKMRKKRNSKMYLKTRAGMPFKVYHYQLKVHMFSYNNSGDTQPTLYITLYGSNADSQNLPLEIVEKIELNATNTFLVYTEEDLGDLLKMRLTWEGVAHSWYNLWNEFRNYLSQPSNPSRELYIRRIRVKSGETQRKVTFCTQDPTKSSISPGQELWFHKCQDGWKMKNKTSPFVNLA
How it was run: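 IC50 values were derived from the means of duplicate inhibition measurements.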

[10] = Plasma concentration in Balb/c mouse at 10 mg/kg, po measured after 7 hrs; type: ADME, organism-based; how it was run: as §3
[11] = Total AUC in Balb/c mouse at 10 mg/kg, po measured after 24 hrs; type: ADME, organism-based; set-up: dose 10 mg/kg, time AUCmax, route oral; conditions: in vivo; how it was run: as §3

Structure (SMILES)	IC50 (Endothelial lipase [1]) [nM]	IC50 [2] [nM]	Papp [3] [×10⁻⁶ cm/s]	Papp [4] [×10⁻⁶ cm/s]	Tmax [5] [h]	Cmax [6] [nM]	remaining at 10 min, 0.5 µM [7] [%]	concentration at 24 h [8] [nM]	IC50 (Endothelial lipase [9]) [nM]	concentration at 7 h [10] [nM]	AUC at 24 h [11] [µM·h]
CS(=O)(=O)C(C(=O)NCCNS(N)(=O)=O)c1nc2ccc(-c3ccccc3)cc2s1 (configuration not stated)	450	81	–	–	–	–	–	–	–	–	–
CS(=O)(=O)C(C(=O)NCCS(N)(=O)=O)c1nc2ccc(-c3ccc(C(=O)N4CCOCC4)cc3)cc2s1 (configuration not stated)	10	280	1.3	1.2	2.6	36	100	5	320	8	0.16
CS(=O)(=O)C(C(=O)NCCS(N)(=O)=O)c1nc2ccc(-c3ccccc3)cc2s1 (configuration not stated)	10	15	36.8	36.5	0.5	3500	91	130	100 to 210	430	14
CS(=O)(=O)C(C(=O)NCC(=O)NC1CC1)c1nc2ccc(-c3ccccc3)cc2s1 (configuration not stated)	–	47	–	–	–	–	–	–	–	–	–
CS(=O)(=O)C(C(=O)NCCCS(N)(=O)=O)c1nc2ccc(-c3ccccc3)cc2s1 (configuration not stated)	7700	52	–	–	–	–	–	–	–	–	–
